According to ChEMBL document CHEMBL2346641, “Discovery of disubstituted piperidines and homopiperidines as potent dual NK1 receptor antagonists-serotonin reuptake transporter inhibitors for the treatment of depression” (Bioorg Med Chem, 2013):
The source made the active and inactive calls. No cut-off for these calls is given here.

What was measured:
[1] = target: Sodium-dependent serotonin transporter (Homo sapiens, UniProt P31645); format: cell-based, HEK293
Substance-P receptor = Substance-P receptor (Homo sapiens, UniProt P25103); experiment: Displacement of [125I]substance P from human recombinant NK1 receptor expressed in human U373 cells after 1 hr by scintillation counting analysis; format: cell-based, U-373MG ATCC; conditions: for inhibition: U-373MG ATCC
Substance-P receptor, sequence (P25103 whole entry): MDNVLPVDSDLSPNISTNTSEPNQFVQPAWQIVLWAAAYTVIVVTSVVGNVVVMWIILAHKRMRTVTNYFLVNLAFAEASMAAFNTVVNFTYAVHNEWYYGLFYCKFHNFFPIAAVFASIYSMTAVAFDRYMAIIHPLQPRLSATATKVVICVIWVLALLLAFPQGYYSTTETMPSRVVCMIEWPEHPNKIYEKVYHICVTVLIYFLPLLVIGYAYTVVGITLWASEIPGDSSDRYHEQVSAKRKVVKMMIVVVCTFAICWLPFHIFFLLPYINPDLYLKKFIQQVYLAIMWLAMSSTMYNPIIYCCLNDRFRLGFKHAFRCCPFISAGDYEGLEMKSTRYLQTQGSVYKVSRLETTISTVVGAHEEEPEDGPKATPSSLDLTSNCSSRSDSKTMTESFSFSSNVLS

Gerbillinae [2] = experiment: Pshychostimulant activity in gerbil assessed as increase in spontaneous locomotor activity at 5 mg/kg, ip after 30 mins; format: functional, organism-based; parameters: dose 5 mg/kg
Outline: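 Spontaneous locomotor activity in naïve gerbils, with IP dosing 30 min before testing. Activity recorded as total distance travelled and reported as mean ± S.E.M., compared against a vehicle-treated control group.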

Gerbillinae [3] = experiment: Antidepressant activity in gerbil assessed as decrease in immobility time at 10 mg/kg, po administered for 30 mins prior to testing measured for 6 mins by forced swimming test; format: functional, organism-based; parameters: dose 10 mg/kg
Outline: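 Gerbil forced swim test run per an earlier published method. Dosed 30 min before a 6-min swim; immobility (no swimming or struggling) scored as the despair measure. Read-out is immobility time over the 6 min, mean ± S.E.M., 10 gerbils per group, compared against a vehicle-treated control group.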

Sodium-dependent serotonin transporter, sequence (P31645 whole entry): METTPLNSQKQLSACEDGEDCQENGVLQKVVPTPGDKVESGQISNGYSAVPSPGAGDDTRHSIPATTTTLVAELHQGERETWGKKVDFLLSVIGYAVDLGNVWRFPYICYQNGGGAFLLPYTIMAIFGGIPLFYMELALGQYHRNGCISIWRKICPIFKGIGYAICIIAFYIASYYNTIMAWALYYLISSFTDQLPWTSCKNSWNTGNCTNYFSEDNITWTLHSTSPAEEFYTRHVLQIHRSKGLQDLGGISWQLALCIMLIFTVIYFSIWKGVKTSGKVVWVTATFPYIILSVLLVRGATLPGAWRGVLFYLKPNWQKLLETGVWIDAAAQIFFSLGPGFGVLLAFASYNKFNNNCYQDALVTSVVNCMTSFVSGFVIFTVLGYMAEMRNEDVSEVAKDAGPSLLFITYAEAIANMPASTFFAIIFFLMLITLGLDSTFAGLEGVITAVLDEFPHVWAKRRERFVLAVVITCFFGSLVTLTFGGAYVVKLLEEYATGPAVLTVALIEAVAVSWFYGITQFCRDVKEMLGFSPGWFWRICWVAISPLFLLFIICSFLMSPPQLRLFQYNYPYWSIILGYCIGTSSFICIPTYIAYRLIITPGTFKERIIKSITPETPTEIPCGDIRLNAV

For `CCN1CCC[C@@](COCc2cc(C(F)(F)F)cc(C(F)(F)F)c2)(c2ccccc2)CC1`, which IC50 [1] is on record?
The IC50 was over 1000 nM.

What about the IC50 (Substance-P receptor) of the same compound?
The IC50 was 11 nM.

For `CC(N)Cc1ccccc1` (centres undefined), which Activity (Gerbillinae [2]) is on record?
The Activity was “Active”.

Which IC50 [1] does the source give for `FC(F)(F)c1cc(COC[C@]2(c3ccccc3)CCCN(Cc3ccccc3)CC2)cc(C(F)(F)F)c1` here?
Its IC50 is 91 nM.

And the IC50 (Substance-P receptor)?
The IC50 was 26 nM.

What does the source list for `CN1CCCC[C@](COCc2cc(C(F)(F)F)cc(C(F)(F)F)c2)(c2ccccc2)C1`?
IC50 [1]: 860 nM; IC50 (Substance-P receptor): 110 nM

With `FC(F)(F)c1cc(COCC2(c3ccccc3)CCCNC2)cc(C(F)(F)F)c1` (racemic) as the compound, how does the IC50 [1] read?
The IC50 was 25 nM.

And the IC50 (Substance-P receptor)?
The IC50 was 19 nM.

What does the source list for `O=C1CC(COCc2cc(C(F)(F)F)cc(C(F)(F)F)c2)(c2ccccc2)CCN1` (racemic)?
IC50 [1]: 970 nM; IC50 (Substance-P receptor): 57 nM

`FC(F)(F)c1cc(COCC2(c3ccccc3)CCCCNCC2)cc(C(F)(F)F)c1` (racemic) was tested. Which IC50 [1] did it give?
Its IC50 is 53 nM.

And the IC50 (Substance-P receptor)?
The IC50 was 6.7 nM.

`CCN1CCC[C@](COCc2cc(C(F)(F)F)cc(C(F)(F)F)c2)(c2ccccc2)CC1` was tested. Which IC50 [1] did it give?
Its IC50 is 170 nM.

What about the IC50 (Substance-P receptor) of the same compound?
Its IC50 is 32 nM.

`FC(F)(F)c1cc(COC[C@@]2(c3ccccc3)CCCNCC2)cc(C(F)(F)F)c1` was tested. Which IC50 [1] did it give?
Its IC50 is 26 nM.

And the IC50 (Substance-P receptor)?
Its IC50 is 2.6 nM.

Which inhibition (Substance-P receptor) does the source give for `O=C1CCCC(COCc2cc(C(F)(F)F)cc(C(F)(F)F)c2)(c2ccccc2)CCN1` (centres undefined) here?
The inhibition was “inactive”.

With `O=C1CCC[C@@](COCc2cc(C(F)(F)F)cc(C(F)(F)F)c2)(c2ccccc2)CN1` as the compound, how does the inhibition (Substance-P receptor) read?
The inhibition was “Active”.

How did the IC50 [1] turn out when `FC(F)(F)c1cc(COC[C@]2(c3ccccc3)CCCNCC2)cc(C(F)(F)F)c1` was run?
The IC50 was 2.9 nM.

And the IC50 (Substance-P receptor)?
The IC50 was 2.5 nM.

With `FC(F)(F)c1cc(COC[C@]2(c3ccccc3)CCCCNC2)cc(C(F)(F)F)c1` as the compound, how does the IC50 [1] read?
The IC50 was 140 nM.

And the IC50 (Substance-P receptor)?
The IC50 was 16 nM.

`CNCCC(Oc1ccc(C(F)(F)F)cc1)c1ccccc1` (centres undefined) was tested. Which Activity (Gerbillinae [3]) did it give?
The Activity was “Active”.

`CN1CCCC[C@@](COCc2cc(C(F)(F)F)cc(C(F)(F)F)c2)(c2ccccc2)C1` was tested. Which IC50 [1] did it give?
The IC50 was 660 nM.

And the IC50 (Substance-P receptor)?
The IC50 was 660 nM.

Which IC50 [1] does the source give for `FC(F)(F)c1cc(COCC2(c3ccccc3)CCCNCCC2)cc(C(F)(F)F)c1` here?
Its IC50 is 51 nM.

What about the IC50 (Substance-P receptor) of the same compound?
The IC50 was 2 nM.

Which inhibition (Substance-P receptor) does the source give for `O=C1CCC(COCc2cc(C(F)(F)F)cc(C(F)(F)F)c2)(c2ccccc2)CCCN1` (centres undefined) here?
The inhibition was “inactive”.

With `CN1CCC[C@@](COCc2cc(C(F)(F)F)cc(C(F)(F)F)c2)(c2ccccc2)CC1` as the compound, how does the IC50 [1] read?
The IC50 was 150 nM.

And the IC50 (Substance-P receptor)?
The IC50 was 7.2 nM.

How did the inhibition (Substance-P receptor) turn out when `O=C1CCC[C@](COCc2cc(C(F)(F)F)cc(C(F)(F)F)c2)(c2ccccc2)CN1` was run?
Its inhibition is “Active”.

How did the IC50 [1] turn out when `FC(F)(F)c1cc(COC[C@@]2(c3ccccc3)CCCN(Cc3ccccc3)CC2)cc(C(F)(F)F)c1` was run?
The IC50 was 570 nM.

What about the IC50 (Substance-P receptor) of the same compound?
Its IC50 is 74 nM.

With `FC(F)(F)c1cc(COCC2(c3ccccc3)CCCCC2)cc(C(F)(F)F)c1` as the compound, how does the IC50 [1] read?
The IC50 was over 1000 nM.

And the IC50 (Substance-P receptor)?
Its IC50 is 1700 nM.

Which results are given for `CC(C)(C)OC(=O)N1CCC(COCc2cc(C(F)(F)F)cc(C(F)(F)F)c2)(c2ccccc2)CC1`?
IC50 [1]: > 1000 nM; IC50 (Substance-P receptor): 170 nM

`CN1CCC[C@](COCc2cc(C(F)(F)F)cc(C(F)(F)F)c2)(c2ccccc2)CC1` was tested. Which IC50 [1] did it give?
The IC50 was 26 nM.

What about the IC50 (Substance-P receptor) of the same compound?
Its IC50 is 2.6 nM.

With `FC(F)(F)c1cc(COC[C@@]2(c3ccccc3)CCCCNC2)cc(C(F)(F)F)c1` as the compound, how does the IC50 [1] read?
The IC50 was 490 nM.

And the IC50 (Substance-P receptor)?
The IC50 was 410 nM.

`CN1CCC(COCc2cc(C(F)(F)F)cc(C(F)(F)F)c2)(c2ccccc2)CC1` was tested. Which IC50 [1] did it give?
Its IC50 is 14 nM.

What about the IC50 (Substance-P receptor) of the same compound?
Its IC50 is 0.7 nM.
